Screening data deposited in PubChem BioAssay by several laboratories.
A3G deaminase = inhibitors of human APOBEC3G DNA deaminase | Q9HC16 | recombinant A3G, ssDNA deamination FAM/TAMRA fluorescence | inhibition, % at 20 µM | 0.28% of 330,000 active | AID 493012;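 active = inhibition of at least 40% at 20 µM, with no more than 30% in the related APOBEC3A deaminase screen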;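 also: plate controls were DMSO wells with A3G for no effect and wells lacking A3G enzyme for full effect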
Target sequence (Q9HC16 whole entry, looked up): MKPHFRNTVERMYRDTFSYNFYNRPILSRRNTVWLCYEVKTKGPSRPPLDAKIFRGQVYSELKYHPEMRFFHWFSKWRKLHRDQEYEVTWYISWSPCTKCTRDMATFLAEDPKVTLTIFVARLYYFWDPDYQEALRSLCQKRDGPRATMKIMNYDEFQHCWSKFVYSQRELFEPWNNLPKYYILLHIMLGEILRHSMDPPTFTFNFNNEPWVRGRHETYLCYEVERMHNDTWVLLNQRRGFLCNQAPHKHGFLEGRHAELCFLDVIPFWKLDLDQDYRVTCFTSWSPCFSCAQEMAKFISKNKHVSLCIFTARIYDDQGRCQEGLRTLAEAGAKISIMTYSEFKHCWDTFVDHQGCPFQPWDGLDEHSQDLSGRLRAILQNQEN
TbMetRS inhib = Trypanosoma brucei MetRS inhibition. purified T. brucei MetRS, ATP depletion, Kinase-Glo luminescence. inhibition, % at 11.9 µM. 0.4% of 360,000 active. AID 624268;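 active = inhibition above a per-plate cutoff of the control wells' mean inhibition plus 3 SD, cut at about 5.5% in these data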;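 also: 0% = DMSO wells median and 100% = median of wells with control inhibitor compound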
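Test system – parasite MetRS enzyme · Reagent – substrates ATP, L-methionine and bulk Escherichia coli tRNA · Doses – 11.9 µM compound single dose, 0.9% DMSO · Times – 15 min enzyme-compound preincubation, 2 h reaction, 10 min detection, 25 °C · Signal – Kinase-Glo luminescence, ATP depletion format · Controls – DMSO-only wells as low control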
APOBEC3A inh = human APOBEC3A DNA deaminase inhibition. 0.41% of 330,000 active. P31941. inhibition, % at 20 µM. recombinant A3A, FAM/TAMRA ssDNA deamination fluorescence;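 active = at least 40% inhibition at 20 µM here, with at most 30% in a related deaminase screen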;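 also: plate controls were A3A with DMSO for no effect and wells lacking A3A enzyme for full effect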
PHOSPHO1 inh = blocks human PHOSPHO1 phosphatase activity; Q8TCT1; recombinant PHOSPHO1, absorbance phosphatase assay; inhibition, % at 13.3 µM; 1.1% of 290,000 active; in the data active = inhibition above about 60%
pCIP destab = lowers stability of the mouse p/CIP coactivator protein. decrease of EGFP signal, % at 10 µM. 0.01% of 290,000 active. F442A p/CIP-EGFP cells, EGFP fluorescence, 16 h. Q05BA5;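 active = EGFP signal decrease of at least 30% at 10 µM or well 3 SD below plate mean, unless failing retest; inactive = the rest, including hits failing retest or dose response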
TbMetRS confirm = confirmation of Trypanosoma brucei MetRS inhibitors; shares compounds with TbMetRS inhib; T. brucei MetRS enzyme, luminescence (ATP depletion); inhibition, % at 11.9 µM; 93% of 1,400 active; AID 624412; in the data active = inhibition above about 7%
Jurkat tox = kills Jurkat cells in T. brucei MetRS counterscreen. shares compounds with TbMetRS inhib. Jurkat cells viability, ATP luminescence. inhibition, % at 8.3 µM. 12% of 1,400 active; in the data active = inhibition above about 15%;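 also: 0% = vehicle and 100% = reference inhibitor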
TbMetRS FP orth = inhibits T. brucei methionyl tRNA synthetase in orthogonal FP test | purified T. brucei MetRS, fluorescence polarization | shares compounds with TbMetRS inhib | inhibition, % at 11.9 µM | 44% of 1,400 active; in the data active = inhibition above about 17%;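 also: 0% = vehicle wells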
An asterisk follows results filed as active; nt = no result shown. Shown are actives, neighbours in structure and some others; about 1.8% of the full set was active somewhere.

SMILES | A3G deaminase | TbMetRS inhib | APOBEC3A inh | PHOSPHO1 inh | pCIP destab | TbMetRS confirm | Jurkat tox | TbMetRS FP orth
CCOc1ccc(-c2n[nH]c(=S)o2)cc1 | 10.6 | -0.4 | 2.3 | 51.9 | -5.0 | nt | nt | nt
C=CCn1c(COc2ccccc2-c2ccccc2)nnc1SCC(=O)NC(=O)NCc1ccco1 | -5.0 | -0.5 | 1.2 | 19.2 | -15.2 | nt | nt | nt
CCN(C(=O)COC(=O)CNS(=O)(=O)c1ccc(C)cc1)C1CCS(=O)(=O)C1 (stereo not given) | nt | -0.5 | nt | nt | nt | nt | nt | nt
O=C(CN1C2=NCCCN2c2ccccc21)c1ccc(Cl)cc1Cl | 7.7 | 12.0* | 6.7 | -11.4 | -2.8 | 27.8* | 11.5 | 12.6
CCN1CCc2c(OCC(=O)Nc3ccccc3)cccc2C1=O | -1.0 | -0.3 | -4.6 | -57.9 | -8.2 | nt | nt | nt
CCCN1CN(Cc2ccco2)c2nc3ccccc3n2C1 | 1.3 | 20.0* | 0.0 | -12.0 | 2.0 | 17.5* | 8.8 | 10.8
O=C(CSc1nnnn1-c1cccc2ccccc12)Nc1ccc(N2CCOCC2)c(Cl)c1 | 3.7 | -1.0 | 3.8 | 0.3 | -3.2 | nt | nt | nt
Cc1ccc(C(CNC(=O)Nc2ccc(Cl)cc2)N2CCN(C)CC2)cc1 (stereo not given) | -6.7 | 8.1* | -4.3 | 29.3 | 2.8 | 30.1* | 9.7 | 10.4
Cc1cc(C)cc(NC(=O)CSc2nnnn2-c2cccnc2)c1 | -6.3 | -0.2 | -4.2 | 22.4 | -7.4 | nt | nt | nt
O=[N+]([O-])c1ccc2[nH]c3c(c2c1)CCCC3 | -4.4 | 0.0 | -2.6 | 0.6 | 10.0 | nt | nt | nt
Cn1nc(-c2ccccn2)nc2c(=O)n(C)c(=O)nc1-2 | 7.5 | 30.6* | 1.5 | 34.7 | 31.0 | 31.1* | 65.9* | 9.4
O=C(CSc1nc2ccccc2o1)Nc1cc(C(F)(F)F)ccc1N1CCOCC1 | 0.8 | -0.2 | 1.9 | -38.4 | -15.1 | nt | nt | nt
COc1ccccc1-c1cnc(C(O)c2cc(Cl)cc(Cl)c2)[nH]1 (stereo not given) | nt | 66.6* | nt | nt | nt | 87.7* | 2.8 | 69.4*
CCCc1nc2c(=O)n(C)c(=O)nc-2n(C)n1 | nt | 17.1* | nt | 28.5 | nt | 20.5* | 73.5* | 5.1
O=C(COC(=O)CCCSc1nc2ccccc2[nH]1)Nc1ccc(Cl)cc1 | -3.3 | 12.7* | 3.7 | 1.1 | 11.7 | 21.2* | 0.6 | 12.9
O=C(Nc1ccc(Cl)cc1)Nc1ccccc1C(=O)NCc1ccco1 | -7.1 | 13.8* | -2.4 | 0.5 | 8.2 | 19.7* | 2.4 | 14.3
CC(C)(C)c1ccc(C(=O)NC(=S)N2CCCCCC2)cc1 | -8.9 | -0.1 | -0.3 | 38.1 | 7.0 | nt | nt | nt
O=C1CC(N(CCc2ccccc2)C(=S)Nc2ccccc2)C(=O)N1c1ccc(F)cc1 (stereo not given) | 1.6 | 22.9* | 0.6 | -77.5 | -7.3 | 32.3* | 1.2 | 8.8
CN1CCN(c2cc(N3CCc4ccccc4C3)c(F)cc2[N+](=O)[O-])CC1 | -8.7 | -0.5 | -6.7 | -5.8 | 14.4 | nt | nt | nt
CC(C)NS(=O)(=O)c1ccc(CCC(=O)N2CCC(C(N)=O)CC2)cc1 | -1.2 | 0.4 | 0.0 | 49.0 | -9.5 | nt | nt | nt
Cc1ccc(NS(=O)(=O)c2ccc(C(=O)N3CCN(S(=O)(=O)c4ccccc4)CC3)cc2)cc1 | -9.8 | -0.2 | -3.5 | nt | nt | nt | nt | nt
COc1ccccc1N1CCN(C(=O)C(=O)c2c(C)[nH]c3ccccc23)CC1 | -0.5 | 6.6* | -0.7 | 43.7 | -7.4 | 19.3* | 1.3 | 3.8
CN(CC(=O)Nc1ccc(Cl)c(C(F)(F)F)c1)C(=O)/C=C/c1cccs1 | 0.0 | 20.6* | -3.2 | nt | nt | 70.3* | 4.7 | 41.1*
CCN1C(=O)[C@@H]2[C@H](C1=O)[C@@H]1C(=O)Nc3ccccc3C(=O)N1[C@@H]2c1cccc(C)c1 | 3.0 | -0.3 | 1.5 | nt | nt | nt | nt | nt
CC(C)OCCCNc1ncnc2c1[nH]c1ccccc12 | -5.2 | 74.0* | 0.4 | 9.7 | -19.4 | 86.8* | 38.0* | 64.1*
